Shown are actives, neighbours in structure and some others; about 4.8% of the full set was active somewhere.
NALP1 inh – blocks the NALP1 inflammasome reconstituted in yeast | S. cerevisiae NALP1/ASC/caspase-1 growth, X-gal OD620, 72 h | inhibition, % at 10 µM | 280,000 tested, 0.61% active; in the data active = inhibition mostly above about 24%, no sharp cut-off; inactive = mostly below about 32%
ATG4B inhibitor – inhibitors of human ATG4B cysteine protease. Q9Y4P1. inhibition, % at 8.33 µM. 340,000 tested, 0.51% active. AID 504462. ATG4B cleavage of LC3-PLA2, NBD-HPC fluorescence, 1 h; in the data active = inhibition above about 40%
NLRP3 yeast inh – NALP3 inhibition in yeast; Yeast reconstituted NLRP3/ASC/caspase-1, beta-gal luminescence, 24 h; inhibition, % at 10 µM; 330,000 tested, 0.39% active;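 active = inhibition of 50% or more; inactive = inhibition below 50%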
ALR H2O2 inh – blocks human ALR sulfhydryl oxidase activity; P55789; purified ALR, DTT oxidation, H2O2 HRP-luminol luminescence; inhibition, % (concentration not given with the values); 290,000 tested, 3.8% active;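 active = mean replicate inhibition above about 79%, with every replicate also reaching it, limit read from the data; inconclusive = only one of the two criteria met; inactive = mean below limit and not every replicate reaching it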
Calb FLC – C. albicans growth modulation with fluconazole. C. albicans CaCi-2 + fluconazole, Alamar Blue growth, 48 h. AID 1979. growth inhibition, % (test concentration not listed). 300,000 tested, 0.57% active;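 active = growth inhibition above about 58% in most replicates, limit read from the data, passing the limit was not always enough; inconclusive = exactly half the replicates above a set limit; inactive = most replicates below a set limit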;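 note: all wells also contain fluconazole at 8 µg/ml as a sub-toxic cotreatment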
UCH37 DUB inh – blocks the human deubiquitinase UCH37. 330,000 tested, 0.33% active. Q9Y5K5. inhibition, % (no concentration beside the values). AID 588478. purified proteasome/UCH37, Ub-AMC cleavage fluorescence;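 active = mean inhibition over replicate wells above about 20%, limit read from the data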
Target sequence (Q9Y5K5 whole entry, looked up): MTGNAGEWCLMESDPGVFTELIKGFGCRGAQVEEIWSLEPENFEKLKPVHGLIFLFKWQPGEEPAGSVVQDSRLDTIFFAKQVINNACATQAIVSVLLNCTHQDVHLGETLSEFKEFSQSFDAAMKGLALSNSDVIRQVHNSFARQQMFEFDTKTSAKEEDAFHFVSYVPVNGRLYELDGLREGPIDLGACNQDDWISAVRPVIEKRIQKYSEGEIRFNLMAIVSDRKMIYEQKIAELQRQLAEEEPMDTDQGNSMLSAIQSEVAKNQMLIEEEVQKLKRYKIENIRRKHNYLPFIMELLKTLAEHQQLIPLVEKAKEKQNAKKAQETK
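System: Proteasome-associated human UCH37 deubiquitinase; Input: 0.15 nM proteasome in added enzyme buffer; Also added: Ub-AMC substrate from 1 µM stock; Incubation: 30 min compound-proteasome preincubation then 25 min substrate reaction, room temperature; Detection: fluorescence, ex 355 nm, em 460 nm; Read-out: % inhibition of Ub-AMC cleavage fluorescence; Benchmarks: no-proteasome and no-compound wells.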
A number is an active result; n = inactive; u = inconclusive; x = no result given.

SMILES	NALP1 inh	ATG4B inhibitor	NLRP3 yeast inh	ALR H2O2 inh	Calb FLC	UCH37 DUB inh
CCCNC(=O)c1nnsc1S(=O)c1ccc(Cl)cc1 (configuration not stated)	103.0	n	n	x	n	n
Cc1nc2ccccc2n1C(=NS(=O)(=O)c1ccc(Br)cc1)c1ccccc1	x	x	x	x	x	n
O=C(CSC1=NCCS1)Nc1cccc2ccccc12	n	n	n	98.3	n	n
CC(=NNC(=O)c1cccc(O)c1)c1ccc(NC(=O)Cc2ccccc2)cc1	x	x	x	x	x	n
COc1ccc(/C=C(/NC(=O)c2ccco2)C(=O)N2CCc3ccccc32)cc1OC	x	n	n	n	n	n
CC(C)c1ccc(CN2CCN(C(=O)CCl)CC2)cc1	59	n	x	x	x	n
Cc1ccc(NC(=O)CSc2nc(=O)n(CCN3CCOCC3)c3c2CCCC3)cc1	x	n	n	n	n	n
Cc1ccc(-n2c(C)n[nH]c2=S)cc1	n	n	x	95	n	n
COc1cccc(N2C(=O)C3CCCN3C2c2ccc(Cl)cc2)c1 (configuration not stated)	n	n	n	n	n	n
CN(C)c1nc(Oc2ccc(C=NO)cc2)nc(N(C)C)n1	x	x	x	x	x	n
N#CC(Cn1c[n+](NC(=O)Nc2ccccc2)cn1)=NO	x	x	x	x	x	n
O=C(Cn1c(=O)oc2cc(S(=O)(=O)N3CCCC3)ccc21)N1CCN(c2ccccc2)CC1	39	n	n	n	n	n
CC1(O)CC(c2ccc(Cl)cc2)=NN1C(=O)c1ccc([N+](=O)[O-])cc1 (configuration not stated)	n	n	n	n	94.7	n
N#C/C(=C\c1ccc(N2CCOCC2)o1)c1ccccc1	n	n	n	x	n	n
C=CCn1c(=C(C#N)C(=O)c2ccccc2)sc(=Cc2ccc(C)o2)c1=O	x	x	x	x	x	n
O=C(Oc1cccc2cccnc12)c1ccc(N2C(=O)C3C4CCC(C4)C3C2=O)cc1 (configuration not stated)	59	n	n	n	n	n
Nc1ccccc1C(=O)N=Nc1[nH]c(N)c2ccccc12	n	n	n	n	n	n
CCOc1cc(/C=N/NC(=O)C(=O)N2CCCC2)ccc1O	n	n	n	99	n	x
Cc1[nH]n(-c2ccccc2)c(=O)c1/C=N/c1ccccn1	n	n	n	n	n	x
Nc1nc(-c2ccc(-c3ccccc3)cc2)cs1	n	n	n	99.3	n	n
CCOc1cc(C=NNC(=O)CN2CCCCC2)ccc1O	x	x	x	x	x	n
CCOC(=O)N1CCC(N2CCN(CCC(C)C)C(CCO)C2)CC1 (configuration not stated)	n	n	n	n	n	n
S=c1nc(-c2ccccc2)c(-c2ccccc2)n[nH]1	n	n	n	86	n	x
CON=Cc1ccc(N2CCN(C(=O)c3cccc(Cl)c3)CC2)c([N+](=O)[O-])c1	x	x	x	x	x	n
COCCNC(=S)N(CCc1c(C)[nH]c2ccccc12)Cc1cccnc1	n	n	n	97	x	n
SMILES	NALP1 inh	ATG4B inhibitor	NLRP3 yeast inh	ALR H2O2 inh	Calb FLC	UCH37 DUB inh
COC(=O)c1sc(-c2cccs2)cc1NC(=O)/C=C/C(=O)O	x	n	n	98.0	n	x
Cn1c(SCC(=O)Nc2ccc(C(N)=O)cc2)nc2c(c1=O)SCC2	n	n	n	99	n	n
CC(C)C(=O)N1N=C(c2ccc(NS(C)(=O)=O)cc2)CC1c1cccs1 (configuration not stated)	n	n	n	n	n	n
CC1=C(C=NNc2ccc([N+](=O)[O-])cc2[N+](=O)[O-])C(C)(C)CCC1	x	x	x	x	x	n
CCc1ccc(/C=N/Nc2ncnc3nc[nH]c23)cc1	x	n	n	81	n	x
CC(=NNC(=O)c1nnn(-c2nonc2N)c1-c1cccs1)c1cccc(O)c1	x	x	x	x	x	n
O=Nc1c(-c2cccc([N+](=O)[O-])c2)nc2ncccn12	n	x	n	x	94	x
Cc1ccc(S(=O)(=O)NNC(=S)Nc2cccc(F)c2)cc1	n	n	n	98.8	n	n
Cc1noc(NS(=O)(=O)c2ccc(NC(=O)CSc3nc4c(cc3C#N)CCCC4)cc2)c1C	n	n	n	95	n	n

Bioassay records from PubChem.
